# How the values were obtained:
# Mus musculus [1] = experiment: Acute toxicity in Swiss albino mouse assessed as effect on MDA levels per mg of tissue protein at 50 mg/kg, po after 7 days (reference value: 0.24 +/- 0.05 nmol); assay type: organism-based; settings: in vivo, 168 h
# Mus musculus [2] = experiment: Acute toxicity in Swiss albino mouse assessed as effect on WBC count at 50 mg/kg, po after 7 days (reference value: 7.47 +/- 1.61 10^3/mm3); assay type: organism-based; settings: in vivo, 168 h
# Mus musculus [3] = experiment: Acute toxicity in Swiss albino mouse assessed as effect on serum protein levels at 300 mg/kg, po after 7 days (reference value: 0.10 +/- 0.004 mg/mL); assay type: organism-based; settings: in vivo, 168 h
# Mus musculus [4] = experiment: Acute toxicity in Swiss albino mouse assessed as effect on RBC count at 50 mg/kg, po after 7 days (reference value: 7.61 +/- 0.54 10^6/mm3); assay type: organism-based; settings: in vivo, 168 h
# Mus musculus [5] = experiment: Acute toxicity in Swiss albino mouse assessed as effect on serum protein levels at 1000 mg/kg, po after 7 days (reference value: 0.10 +/- 0.004 mg/mL); assay type: organism-based; settings: in vivo, 168 h
# Mus musculus [6] = experiment: Acute toxicity in Swiss albino mouse assessed as effect on ALKP levels at 5 mg/kg, po after 7 days (reference value: 219.20 +/- 5.9 U/L); assay type: organism-based; settings: in vivo, 168 h
# Mus musculus [7] = experiment: Acute toxicity in Swiss albino mouse assessed as effect on tissue protein levels at 1000 mg/kg, po after 7 days (reference value: 0.06 +/- 0.004 mg/mL); assay type: organism-based; settings: in vivo, 168 h
# Mus musculus [8] = experiment: Acute toxicity in Swiss albino mouse assessed as effect on ALKP levels at 300 mg/kg, po after 7 days (reference value: 219.20 +/- 5.9 U/L); assay type: organism-based; settings: in vivo, 168 h
# Mus musculus [9] = experiment: Acute toxicity in Swiss albino mouse assessed as effect on WBC count at 300 mg/kg, po after 7 days (reference value: 7.47 +/- 1.61 10^3/mm3); assay type: organism-based; settings: in vivo, 168 h
# Mus musculus [10] = experiment: Acute toxicity in Swiss albino mouse assessed as effect on relative heart weight at 5 to 1000 mg/kg, po after 7 days; assay type: organism-based; settings: in vivo, 168 h
# How it was run: (§1)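 Single acute oral dose of 5, 50, 300 or 1000 mg/kg body weight, with an untreated control group; n=6 mice per group. Animals observed for 7 days for morbidity, mortality, behaviour and body weight. At the end, blood and serum were analysed, and organs were examined grossly with absolute and relative weights. Data are mean±SE; P<0.05 was taken as significant versus control and the lower-dose groups.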
# Mus musculus [11] = experiment: Acute toxicity in Swiss albino mouse assessed as effect on albumin levels at 300 mg/kg, po after 7 days (reference value: 3.53 +/- 0.35 mg/dL); assay type: organism-based; settings: in vivo, 168 h
# Mus musculus [12] = experiment: Acute toxicity in Swiss albino mouse assessed as effect on relative kidney weight at 5 to 1000 mg/kg, po after 7 days; assay type: organism-based; settings: in vivo, 168 h; how it was run: as §1
# Mus musculus [13] = experiment: Acute toxicity in Swiss albino mouse assessed as effect on absolute liver weight at 5 to 1000 mg/kg, po after 7 days; assay type: organism-based; settings: in vivo, 168 h; how it was run: as §1
# Mus musculus [14] = experiment: Acute toxicity in Swiss albino mouse assessed as effect on tissue protein levels at 5 mg/kg, po after 7 days (reference value: 0.06 +/- 0.004 mg/mL); assay type: organism-based; settings: in vivo, 168 h
# Mus musculus [15] = experiment: Acute toxicity in Swiss albino mouse assessed as effect on RBC count at 5 mg/kg, po after 7 days (reference value: 7.61 +/- 0.54 10^6/mm3); assay type: organism-based; settings: in vivo, 168 h
# Mus musculus [16] = experiment: Acute toxicity in Swiss albino mouse assessed as effect on RBC count at 1000 mg/kg, po after 7 days (reference value: 7.61 +/- 0.54 10^6/mm3); assay type: organism-based; settings: in vivo, 168 h
# Mus musculus [17] = experiment: Acute toxicity in Swiss albino mouse assessed as effect on body weight at 300 mg/kg, po after 7 days (reference value: 28.25 +/- 0.54 g); assay type: organism-based; settings: in vivo, 168 h
# Mus musculus [18] = experiment: Acute toxicity in Swiss albino mouse assessed as effect on haemoglobin levels at 300 mg/kg, po after 7 days (reference value: 12.29 +/- 0.53 g/dL); assay type: organism-based; settings: in vivo, 168 h
# [19] = Acute toxicity in Swiss albino mouse assessed as mortality at 1000 mg/kg, po measured over 7 days; assay type: organism-based; settings: in vivo, read-out: Activity; how it was run: as §1
# Mus musculus [20] = experiment: Acute toxicity in Swiss albino mouse assessed as effect on triglyceride levels at 300 mg/kg, po after 7 days (reference value: 45.21 +/- 2.95 mg/dL); assay type: organism-based; settings: in vivo, 168 h
# Mus musculus [21] = experiment: Acute toxicity in Swiss albino mouse assessed as effect on serum protein levels at 50 mg/kg, po after 7 days (reference value: 0.10 +/- 0.004 mg/mL); assay type: organism-based; settings: in vivo, 168 h
# Mus musculus [22] = experiment: Acute toxicity in Swiss albino mouse assessed as effect on triglyceride levels at 50 mg/kg, po after 7 days (reference value: 45.21 +/- 2.95 mg/dL); assay type: organism-based; settings: in vivo, 168 h
# [23] = Lipophilicity, log P of the compound; assay type: physicochemical; settings: octanol/water; read-out: logP
# Mus musculus [24] = experiment: Acute toxicity in Swiss albino mouse assessed as effect on cholesterol levels at 300 mg/kg, po after 7 days (reference value: 89.73 +/- 10.76 mg/dL); assay type: organism-based; settings: in vivo, 168 h
# Mus musculus [25] = experiment: Acute toxicity in Swiss albino mouse assessed as effect on RBC count at 300 mg/kg, po after 7 days (reference value: 7.61 +/- 0.54 10^6/mm3); assay type: organism-based; settings: in vivo, 168 h
# Mus musculus [26] = experiment: Acute toxicity in Swiss albino mouse assessed as effect on relative spleen weight at 5 to 1000 mg/kg, po after 7 days; assay type: organism-based; settings: in vivo, 168 h; how it was run: as §1
# Mus musculus [27] = experiment: Acute toxicity in Swiss albino mouse assessed as inactivity at 1000 mg/kg, po measured over 7 days; assay type: organism-based; settings: in vivo, 168 h; how it was run: as §1
# Mus musculus [28] = experiment: Acute toxicity in Swiss albino mouse assessed as effect on body weight at 50 mg/kg, po after 7 days (reference value: 28.25 +/- 0.54 g); assay type: organism-based; settings: in vivo, 168 h
# Mus musculus [29] = experiment: Acute toxicity in Swiss albino mouse assessed as effect on triglyceride levels at 1000 mg/kg, po after 7 days (reference value: 45.21 +/- 2.95 mg/dL); assay type: organism-based; settings: in vivo, 168 h
# Mus musculus [30] = experiment: Acute toxicity in Swiss albino mouse assessed as effect on ALKP levels at 1000 mg/kg, po after 7 days (reference value: 219.20 +/- 5.9 U/L); assay type: organism-based; settings: in vivo, 168 h
# Mus musculus [31] = experiment: Acute toxicity in Swiss albino mouse assessed as effect on absolute brain weight at 5 to 1000 mg/kg, po after 7 days; assay type: organism-based; settings: in vivo, 168 h; how it was run: as §1
# Mus musculus [32] = experiment: Acute toxicity in Swiss albino mouse assessed as effect on MDA levels per mg of tissue protein at 5 mg/kg, po after 7 days (reference value: 0.24 +/- 0.05 nmol); assay type: organism-based; settings: in vivo, 168 h
# Mus musculus [33] = experiment: Acute toxicity in Swiss albino mouse assessed as effect on albumin levels at 5 mg/kg, po after 7 days (reference value: 3.53 +/- 0.35 mg/dL); assay type: organism-based; settings: in vivo, 168 h
# Mus musculus [34] = experiment: Acute toxicity in Swiss albino mouse assessed as effect on absolute lung weight at 5 to 1000 mg/kg, po after 7 days; assay type: organism-based; settings: in vivo, 168 h; how it was run: as §1
# Mus musculus [35] = experiment: Acute toxicity in Swiss albino mouse assessed as effect on GSH levels per mg of tissue protein at 5 mg/kg, po after 7 days (reference value: 17.64 +/- 1.03 micromol); assay type: organism-based; settings: in vivo, 168 h
# Mus musculus [36] = experiment: Acute toxicity in Swiss albino mouse assessed as effect on absolute kidney weight at 5 to 1000 mg/kg, po after 7 days; assay type: organism-based; settings: in vivo, 168 h; how it was run: as §1
smiles,measurement,setting,value
COc1ccc2c(c1)nc(-c1ccccc1OC)n2Cc1ccccc1OC,Activity,Mus musculus [1],0.32 nmol
same,Activity,Mus musculus [2],6.33 10^3/mm3
same,Activity,Mus musculus [3],0.09 mg/mL
same,Activity,Mus musculus [4],7.44 10^6/mm3
same,Activity,Mus musculus [5],0.09 mg/mL
same,Activity,Mus musculus [6],172.1 U/L
same,Activity,Mus musculus [7],0.05 mg/mL
same,Activity,Mus musculus [8],169.24 U/L
same,Activity,Mus musculus [9],5.67 10^3/mm3
same,Activity,Mus musculus [10],Non-Toxic
same,Activity,Mus musculus [11],3.79 mg/dL
same,Activity,Mus musculus [12],Non-Toxic
same,Activity,Mus musculus [13],Non-Toxic
same,Activity,Mus musculus [14],0.06 mg/mL
same,Activity,Mus musculus [15],6.92 10^6/mm3
same,Activity,Mus musculus [16],7.33 10^6/mm3
same,Activity,Mus musculus [17],25.47 g
same,Activity,Mus musculus [18],11.51 g/dL
same,mortality at 168 h,[19],50%
same,Activity,Mus musculus [20],43.04 mg/dL
same,Activity,Mus musculus [21],0.09 mg/mL
same,Activity,Mus musculus [22],41.98 mg/dL
same,logP,[23],4.45
same,Activity,Mus musculus [24],97.14 mg/dL
same,Activity,Mus musculus [25],6.87 10^6/mm3
same,Activity,Mus musculus [26],Non-Toxic
same,Activity,Mus musculus [27],Non-Toxic
same,Activity,Mus musculus [28],27.61 g
same,Activity,Mus musculus [29],57.01 mg/dL
same,Activity,Mus musculus [30],118.06 U/L
same,Activity,Mus musculus [31],Non-Toxic
same,Activity,Mus musculus [32],0.26 nmol
same,Activity,Mus musculus [33],3.81 mg/dL
same,Activity,Mus musculus [34],Non-Toxic
same,Activity,Mus musculus [35],15.6 µmol
same,Activity,Mus musculus [36],Non-Toxic
